# Compound activity deposited in PubChem BioAssay by several laboratories.
# ABCB1 block = ABCB1 efflux pump inhibitors, primary screen, cell-based, multiplex, flow cytometry, ABCG2 counter-screen. inhibition, % at 6.6 µM. AID 1326, 2008. ATP-dependent translocase ABCB1 (Homo sapiens), P08183. 0.067% of 190,000 active. CCRF-Adr cells, JC-1 efflux; in the data active = inhibition above about 40%;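 also: 0% = vehicle and 100% = reference inhibitor; higher value means more JC-1 retained so stronger ABCB1 efflux block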
# WT yeast gro inh = growth inhibition of WT strain, primary screen, mitochondrial fusion inhibitor project, WT and mutant strains, chemical genetic; mitochondrial fusion phenotypic screen; inhibition, % at 10 µM; 2.1% of 190,000 active; AID 1362, 2008; in the data active = inhibition above about 58%; tested in S. cerevisiae
# ABCG2 block = ABCG2 efflux pump inhibitors, primary screen, multiplex with ABCB1, IgMXP3 cells, flow cytometry | inhibition, % at 6.6 µM | JC-1 efflux | 0.1% of 190,000 active;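 active = inhibition above 80%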;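 also: 0% = DMSO and 100% = nicardipine control wells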
#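 Times: 10 min at 25 °C | Test system: Two drug-resistant human cell lines, ABCG2 and ABCB1 | Quantity: 3 million cells/mL final, two lines in 1:1 ratio | Signal: Flow cytometry, 530 nm JC-1 signal | Dosing: Compound at 6.6 µM | Controls: Nicardipine and DMSO wells | Reagent: JC-1 as fluorescent efflux pump substrate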
# RAM network inh = inhibitors of the yeast RAM network, primary screen, dse1pr::URA3 reporter, 5-FOA selection; S. cerevisiae dse1pr::URA3 reporter, 5-FOA growth OD615, 2 d; analog-sensitive cbk1-as2 kinase mutant strain; AID 868, 2007; inhibition, % at 50 µM; 1.8% of 190,000 active;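 active = inhibition above a set limit, 3 SD over mean compound inhibition, cut at about 8.4% in these data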;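 also: 0% = DMSO-only wells with no growth and 100% = 10 µM 1-NA-PP1 full growth; inhibition rescues growth on 5-FOA so higher OD means more RAM inhibition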
# Lmaj promast = Leishmania major promastigote growth inhibition, primary screen; Leishmania major promastigotes, resazurin fluorescence viability; inhibition, % at 10 µM; 9% of 200,000 active; AID 1063, 2008; in the data active = inhibition above about 50%;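 also: promastigotes grown with compound for 44 hours at 28 °C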
# * marks the source's active call; other numbers are inactive results; . = no result shown. Hits are enriched below; roughly 12% of the tested compounds scored in any of these assays.
SMILES,ABCB1 block,WT yeast gro inh,ABCG2 block,RAM network inh,Lmaj promast
C/C(=N\N1CCN(c2ccccc2)CC1)c1ccncc1,0,-10,1,3,-5
CCN(CC)c1ccc(/C=C(\C#N)c2nc(-c3cccs3)c(NC(C)=O)s2)cc1,23,11,28,8,10
COc1cc(C)c(C)cc1S(=O)(=O)N1CCN(Cc2ccc3c(c2)OCO3)CC1,2,16,5,0,60*
COc1ccc(CCNC(N)=S)cc1OC,0,-2,1,1,-9
C/C(=N\NC(=S)NC1CCCCC1)c1ccc(OC(F)F)cc1OC(F)F,1,66*,11,1,-3
O=C(CCc1ccccc1)Nc1ncc2c(n1)CCCC2=O,1,60*,8,1,1
CN1CCN(C2=C(Cl)C(=O)N(C3CCCCC3)C2=O)CC1,0,-2,6,1,95*
NS(=O)(=O)c1ccc(N=Nc2c(O)ccc3ccccc23)cc1,0,-7,4,1,0
O=C(Cn1ccc([N+](=O)[O-])n1)Nc1ccccn1,-1,22,0,1,5
O=C(NCc1ccccc1)c1ccco1,1,-16,3,0,0
CN(/C=C1/C(=O)CNC1=O)CCO,0,-18,-1,2,-2
COc1ccc(-c2c(C)nn(-c3ccccc3)c2N)cc1,0,-1,26,4,2
COC(=O)c1c(NC(=O)CSc2nc3ccccc3c(=O)n2-c2ccccc2)sc(C)c1C,4,-17,-1,5,99*
CN(C)C(C(=O)NC1CCCCC1)c1ccc(Cl)cc1 (stereo not drawn),1,3,2,1,5
CSc1ccc(CNc2ccccc2)cc1,0,-1,5,-1,100*
Cc1ccc(NC(=O)C2CC(=O)N/C(=N/N=C/c3ccco3)S2)cc1 (stereo not drawn),0,-14,-6,5,58*
OCCN1CCN(CCOc2cccc(Cl)c2)CC1,1,42,9,2,90*
Cc1cc(O)c(NC(=S)NC(=O)c2ccc(-c3ccc(Cl)cc3)o2)cc1C,-1,77*,-2,4,-13
COc1ccccc1/C=C/C(=O)NCC(=O)N/N=C/c1cc(Br)ccc1OC,0,4,-1,0,-9
COc1ccc(NC(=O)CC2SC3=NCCN3C2=O)cc1 (stereo not drawn),0,-3,0,1,-2
CCOC(=O)c1nc(NCc2cccnc2)c2ccccc2n1,0,-28,2,1,1
CN1Cc2ccccc2CC1CNCc1c(C(=O)N2CCCC2)nc2ccccn12 (stereo not drawn),0,-9,2,2,-4
COc1ccc(/C=C/C2=CCN(Cc3ccc(OC)cc3)CC2)cc1,0,11,-3,0,91*
O=C(CN1CCN(c2ncccn2)CC1)N1CCN(C(c2ccccc2)c2ccccc2)CC1,.,-18,.,.,98*
NC(=NCCc1c[nH]c2ccccc12)NC(=O)c1ccc(Cl)cc1,1,15,8,2,60*
SMILES,ABCB1 block,WT yeast gro inh,ABCG2 block,RAM network inh,Lmaj promast
COc1ccc(NC(=S)N(Cc2ccc(C)cc2)Cc2ccccn2)cc1,0,11,0,-1,95*
O=C(Nc1cccc(Cl)c1)Nc1ccccc1-n1ccnc1,1,14,8,0,74*
Cc1cc([N+](=O)[O-])c2c(c1C)C1C=CCC1C(c1ccccn1)N2 (stereo not drawn),1,20,2,1,-5
Cc1cc(N2CCN(C(=O)c3ccco3)CC2)n2ncc(-c3ccccc3)c2n1,-2,93*,-2,-1,16
Cc1nc(N2CCN(C(=O)c3ccco3)CC2)c2c3c(sc2n1)CCC3,0,13,0,2,29
CCN(CC)S(=O)(=O)c1cc(NC(=O)CSc2nc3c(cc2C#N)C(=O)CC(C)(C)C3)ccc1C,0,2,4,4,34
O=S(=O)(Nc1ccc2c(c1)nc1n2CCN(Cc2ccccc2)C1)c1ccccc1,3,-4,19,3,98*
COc1cccc(NC(=O)CSC(N)=O)c1,-5,-16,-1,0,-8
O=C(Nc1ccc2oc(-c3cccnc3)nc2c1)c1ccc(Br)o1,0,-6,0,0,-4
CC(C)/C=N/NC(=O)c1ccc(Cl)cc1,0,9,5,1,-8
C=CCn1c(SCC#N)nc2c(c1=O)C(C)(C)Cc1ccccc1-2,1,21,7,4,96*
Cc1ccc(-n2ncc(Cl)c2C(=O)NC2CC2)cc1,1,15,2,1,-2
Cc1nc(-c2cccnc2)sc1C(=O)Nc1cccc(C(F)(F)F)c1,0,23,2,-2,7
O=S(=O)(CC(CN1CCCC1)N1CCCC1)c1ccc2ccccc2c1 (stereo not drawn),-1,4,-2,2,100*
N#CCSc1nc2c(sc(=S)n2Cc2ccco2)c(=O)n1-c1ccc(F)cc1,24,-3,11,8,96*
CCCN(CCC)c1nc(N(CCC)CCC)[nH]c(=O)n1,1,5,2,-1,57*
c1cc(Nc2cccc3nccnc23)c2nccnc2c1,0,-14,0,1,-1
Cc1ccc(C(=O)Oc2cc(C)n(C)c(=O)c2)cc1,1,-34,3,-1,-4
Cc1ccccc1NC(=S)N1CCCN(Cc2ccc(F)cc2)C1,0,1,4,0,86*
O=C(Cc1ccc([N+](=O)[O-])cc1)Nc1ccc(O)cc1C(=O)O,3,-14,20,1,-5
c1nc(N2CCOCC2)c2c3c(sc2n1)CCCC3,1,1,5,0,-2
Cc1csc(N(C(=O)c2ccc(S(=O)(=O)N(C)C)cc2)c2ccccc2)n1,0,13,-3,2,-3
CC(C)NC(=O)c1ccccc1NC(=O)Cc1ccc([N+](=O)[O-])cc1,0,15,1,3,1
CCC(=O)N1CCc2cc(S(=O)(=O)NC(C(=O)NC3CCCc4ccccc43)C(C)C)ccc21 (stereo not drawn),2,-7,1,3,2
O=C(Nc1ccc(S(=O)(=O)Nc2ccccc2)cc1)c1ccc(CN2CCOCC2)cc1,0,26,3,1,82*
C=C(C)C1CC=C(C)/C(=N/NC(=O)c2ccoc2C)C1 (stereo not drawn),0,7,7,2,5
CC(C)(C)n1nnnc1C(c1cccc(C#N)c1)N1CCC(Cc2ccccc2)CC1 (stereo not drawn),1,17,1,3,83*
CCCCCCC(=O)Nc1nc(C)c(-c2csc(Nc3ccccc3OC)n2)s1,-1,2,-2,1,55*
